pEC50: −log10 of the molar value. Activity calls are given as the source filed them. The rule behind the calls is not given here.

Test [1] addresses Methionine aminopeptidase 1 (Homo sapiens) (UniProt P53582). The test is described as follows: Inhibition of human MetAP at 25 uM after 20 mins by HPLC analysis. The gist of the method: (§1)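 Endpoint assay. Enzyme (50 nM) was preincubated with 25 μM compound for 20 min at 37 °C in 50 mM Tris pH 7.5, 100 mM NaCl, 100 μM CoCl2, 0.075% BSA. MGMM substrate (400 μM) was then added for 15 min (human MetAP-1) or 20 min (E. coli MetAP). Reactions were stopped with TFA. GMM product was quantified by RP-HPLC, UV 214 nm. Triplicate.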

The target in test [2] is Genome polyprotein (West Nile virus) (UniProt P06935). The test is described as follows: Inhibition of West Nile virus NS2B-NS3 protease at 50 uM.
Test [3] deals with Escherichia coli. The test is described as follows: Inhibition of wild-type Escherichia coli MurA compound preincubated for 10 mins before substrate addition at 25 uM measured after 15 mins by LC-MS method.
In test [4] the test system is Escherichia coli. The test is described as follows: Inhibition of wild-type Escherichia coli MurF compound preincubated for 10 mins before substrate addition at 25 uM measured after 15 mins by LC-MS method. Summed up: (§2)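 E. coli wild-type enzyme (4 nM) was preincubated with 25 μM compound for 10 min at 37 °C. Enzymatically generated nucleotide-sugar substrate (~200 μM) plus ATP (~200 μM), or NADPH 200 μM for MurB, was added for 10 min. Reactions were started with amino-acid cosubstrate (MurC–F) or EP-UNAG (MurB), run 15 min at 37 °C, and quenched with formic acid. Product was measured by negative-ESI LC-MS EIC peak area. MgCl2: MurC 10, MurD/E 2, MurF 5 mM; MurB had 5 mM KCl. All in 50 mM NH4HCO3, 0.07% BSA, 1% DMSO; triplicate.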

Test [5] addresses Genome polyprotein (dengue virus type 2) (UniProt P12823). In words: Inhibition of Dengue virus serotype 2 NS2B-NS3 protease at 50 uM.
The subject of test [6] is Escherichia coli. In words: Inhibition of wild-type Escherichia coli MurE compound preincubated for 10 mins before substrate addition at 25 uM measured after 15 mins by LC-MS method. Summed up: as §2
Test [7] deals with Escherichia coli. In words: Induction of covalent MurB enzyme adduct formation preincubated with UNAG substrate for 10 mins compound treated at 300 uM after 1 hr by ESI-MS analysis.
Test [8] can be described thus: GSH reactivity of the compound assessed as adducts formation by RP-HPLC analysis. Summed up:
(§3)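 Fresh aqueous glutathione (10 mM solution) was added to 50 mM Tris-maleate buffer, pH 7.5. The reaction was started with compound from 10 mM DMSO stock (final 250 μM). Mixtures were followed by reversed-phase HPLC on an ODS column with a gradient to 100% B; rate constants are given in l·mol⁻¹·s⁻¹.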

The test system of test [9] is Escherichia coli. The test is described as follows: Inhibition of wild-type Escherichia coli MurD compound preincubated for 10 mins before substrate addition at 25 uM measured after 15 mins by LC-MS method. Summed up:
as §2

Test [10] concerns Escherichia coli. The test is described as follows: Inhibition of Escherichia coli MetAP at 25 uM after 20 mins by HPLC analysis. The gist of the method: as §1
Test [11] has as its system Escherichia coli. In words: Inhibition of wild-type Escherichia coli MurC compound preincubated for 10 mins before substrate addition at 25 uM measured after 15 mins by LC-MS method. Summed up: as §2
For test [12], the system named is Escherichia coli. In words: Inhibition of wild-type Escherichia coli MurB compound preincubated for 10 mins before substrate addition at 25 uM measured after 15 mins by LC-MS method. The gist of the method:
as §2

For the next test, the target named is Prothrombin (Bos taurus) (UniProt P00735). In words: Inhibition of Bovine thrombin using Boc-Val-Pro-Arg-AMC as substrate compound preincubated at 25 uM for 15 mins by fluorescence assay. Summed up: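 Bovine thrombin (final 10 nM) was preincubated 15 min with 25 μM compound in 50 mM Tris-HCl pH 7.5, 150 mM NaCl, 0.05% Tween 20. The reaction was started with Boc-Val-Pro-Arg-AMC (50 μM final). Fluorescence (ex 355/em 460 nm) was monitored continuously for 10 min; activity taken as slope (RFU/s). Triplicate.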

Test [13] has as its system Escherichia coli. The test is described as follows: Induction of covalent MurE enzyme adduct formation preincubated with UNAG substrate for 10 mins compound treated at 300 uM after 1 hr by ESI-MS analysis.
A further test deals with HeLa. The test is described as follows: Cytotoxicity against human HeLa cells assessed as reduction in cell viability after 24 hrs by CellTiter-Blue assay. Type of test: cell-based. The gist of the method:
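HeLa cells seeded in triplicate at 5×10^3 cells/well and grown 24 h at 37 °C/5% CO2. Compounds at varying concentrations were added as a 2x stock in phenol-red-free DMEM with FBS, penicillin/streptomycin, sodium pyruvate and L-glutamine, then left 24 h. Medium was replaced with CellTiter-Blue medium for 3 h. A570/A610 was read after background subtraction, as % of untreated controls; EC50 derived.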

Test [14] concerns Escherichia coli. In words: Induction of covalent MetAP enzyme adduct formation at 300 uM after 1 hr by ESI-MS analysis. The gist of the method: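 E. coli MetAP (25 μM) was incubated with 300 μM compound for 60 min at 37 °C in 50 mM NH4HCO3, pH 7.9, with 200 μM CoCl2. Untreated enzyme served as control. Samples were spin-desalted on Sephadex G-25 and analysed by flow-injection ESI-MS in positive mode (isocratic water/acetonitrile 95/5 with 0.1% formic acid), looking for covalent adducts.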

Test [15] concerns Escherichia coli. The test is described as follows: Induction of covalent MurA enzyme adduct formation preincubated with UNAG substrate for 10 mins compound treated at 300 uM after 1 hr by ESI-MS analysis. The gist of the method:
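E. coli MurA (25 μM) preincubated with UNAG 300 μM for 10 min at 37 °C, then test compound added at 300 μM. Incubation ran 60 min at 37 °C in 50 mM NH₄HCO₃, pH 7.9. Samples were spin-desalted on Sephadex G-25, then analysed by flow-injection positive-mode ESI-MS for enzyme adducts. Untreated enzyme served as control.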

A short description of test [16]: GSH reactivity of the compound assessed as half life by RP-HPLC analysis.
Test [17] can be described thus: GSH reactivity of the compound assessed as adducts formation meaured over 3 hrs by RP-HPLC analysis. Summed up: as §3

Chain of Genome polyprotein (West Nile virus) (P06935 whole entry): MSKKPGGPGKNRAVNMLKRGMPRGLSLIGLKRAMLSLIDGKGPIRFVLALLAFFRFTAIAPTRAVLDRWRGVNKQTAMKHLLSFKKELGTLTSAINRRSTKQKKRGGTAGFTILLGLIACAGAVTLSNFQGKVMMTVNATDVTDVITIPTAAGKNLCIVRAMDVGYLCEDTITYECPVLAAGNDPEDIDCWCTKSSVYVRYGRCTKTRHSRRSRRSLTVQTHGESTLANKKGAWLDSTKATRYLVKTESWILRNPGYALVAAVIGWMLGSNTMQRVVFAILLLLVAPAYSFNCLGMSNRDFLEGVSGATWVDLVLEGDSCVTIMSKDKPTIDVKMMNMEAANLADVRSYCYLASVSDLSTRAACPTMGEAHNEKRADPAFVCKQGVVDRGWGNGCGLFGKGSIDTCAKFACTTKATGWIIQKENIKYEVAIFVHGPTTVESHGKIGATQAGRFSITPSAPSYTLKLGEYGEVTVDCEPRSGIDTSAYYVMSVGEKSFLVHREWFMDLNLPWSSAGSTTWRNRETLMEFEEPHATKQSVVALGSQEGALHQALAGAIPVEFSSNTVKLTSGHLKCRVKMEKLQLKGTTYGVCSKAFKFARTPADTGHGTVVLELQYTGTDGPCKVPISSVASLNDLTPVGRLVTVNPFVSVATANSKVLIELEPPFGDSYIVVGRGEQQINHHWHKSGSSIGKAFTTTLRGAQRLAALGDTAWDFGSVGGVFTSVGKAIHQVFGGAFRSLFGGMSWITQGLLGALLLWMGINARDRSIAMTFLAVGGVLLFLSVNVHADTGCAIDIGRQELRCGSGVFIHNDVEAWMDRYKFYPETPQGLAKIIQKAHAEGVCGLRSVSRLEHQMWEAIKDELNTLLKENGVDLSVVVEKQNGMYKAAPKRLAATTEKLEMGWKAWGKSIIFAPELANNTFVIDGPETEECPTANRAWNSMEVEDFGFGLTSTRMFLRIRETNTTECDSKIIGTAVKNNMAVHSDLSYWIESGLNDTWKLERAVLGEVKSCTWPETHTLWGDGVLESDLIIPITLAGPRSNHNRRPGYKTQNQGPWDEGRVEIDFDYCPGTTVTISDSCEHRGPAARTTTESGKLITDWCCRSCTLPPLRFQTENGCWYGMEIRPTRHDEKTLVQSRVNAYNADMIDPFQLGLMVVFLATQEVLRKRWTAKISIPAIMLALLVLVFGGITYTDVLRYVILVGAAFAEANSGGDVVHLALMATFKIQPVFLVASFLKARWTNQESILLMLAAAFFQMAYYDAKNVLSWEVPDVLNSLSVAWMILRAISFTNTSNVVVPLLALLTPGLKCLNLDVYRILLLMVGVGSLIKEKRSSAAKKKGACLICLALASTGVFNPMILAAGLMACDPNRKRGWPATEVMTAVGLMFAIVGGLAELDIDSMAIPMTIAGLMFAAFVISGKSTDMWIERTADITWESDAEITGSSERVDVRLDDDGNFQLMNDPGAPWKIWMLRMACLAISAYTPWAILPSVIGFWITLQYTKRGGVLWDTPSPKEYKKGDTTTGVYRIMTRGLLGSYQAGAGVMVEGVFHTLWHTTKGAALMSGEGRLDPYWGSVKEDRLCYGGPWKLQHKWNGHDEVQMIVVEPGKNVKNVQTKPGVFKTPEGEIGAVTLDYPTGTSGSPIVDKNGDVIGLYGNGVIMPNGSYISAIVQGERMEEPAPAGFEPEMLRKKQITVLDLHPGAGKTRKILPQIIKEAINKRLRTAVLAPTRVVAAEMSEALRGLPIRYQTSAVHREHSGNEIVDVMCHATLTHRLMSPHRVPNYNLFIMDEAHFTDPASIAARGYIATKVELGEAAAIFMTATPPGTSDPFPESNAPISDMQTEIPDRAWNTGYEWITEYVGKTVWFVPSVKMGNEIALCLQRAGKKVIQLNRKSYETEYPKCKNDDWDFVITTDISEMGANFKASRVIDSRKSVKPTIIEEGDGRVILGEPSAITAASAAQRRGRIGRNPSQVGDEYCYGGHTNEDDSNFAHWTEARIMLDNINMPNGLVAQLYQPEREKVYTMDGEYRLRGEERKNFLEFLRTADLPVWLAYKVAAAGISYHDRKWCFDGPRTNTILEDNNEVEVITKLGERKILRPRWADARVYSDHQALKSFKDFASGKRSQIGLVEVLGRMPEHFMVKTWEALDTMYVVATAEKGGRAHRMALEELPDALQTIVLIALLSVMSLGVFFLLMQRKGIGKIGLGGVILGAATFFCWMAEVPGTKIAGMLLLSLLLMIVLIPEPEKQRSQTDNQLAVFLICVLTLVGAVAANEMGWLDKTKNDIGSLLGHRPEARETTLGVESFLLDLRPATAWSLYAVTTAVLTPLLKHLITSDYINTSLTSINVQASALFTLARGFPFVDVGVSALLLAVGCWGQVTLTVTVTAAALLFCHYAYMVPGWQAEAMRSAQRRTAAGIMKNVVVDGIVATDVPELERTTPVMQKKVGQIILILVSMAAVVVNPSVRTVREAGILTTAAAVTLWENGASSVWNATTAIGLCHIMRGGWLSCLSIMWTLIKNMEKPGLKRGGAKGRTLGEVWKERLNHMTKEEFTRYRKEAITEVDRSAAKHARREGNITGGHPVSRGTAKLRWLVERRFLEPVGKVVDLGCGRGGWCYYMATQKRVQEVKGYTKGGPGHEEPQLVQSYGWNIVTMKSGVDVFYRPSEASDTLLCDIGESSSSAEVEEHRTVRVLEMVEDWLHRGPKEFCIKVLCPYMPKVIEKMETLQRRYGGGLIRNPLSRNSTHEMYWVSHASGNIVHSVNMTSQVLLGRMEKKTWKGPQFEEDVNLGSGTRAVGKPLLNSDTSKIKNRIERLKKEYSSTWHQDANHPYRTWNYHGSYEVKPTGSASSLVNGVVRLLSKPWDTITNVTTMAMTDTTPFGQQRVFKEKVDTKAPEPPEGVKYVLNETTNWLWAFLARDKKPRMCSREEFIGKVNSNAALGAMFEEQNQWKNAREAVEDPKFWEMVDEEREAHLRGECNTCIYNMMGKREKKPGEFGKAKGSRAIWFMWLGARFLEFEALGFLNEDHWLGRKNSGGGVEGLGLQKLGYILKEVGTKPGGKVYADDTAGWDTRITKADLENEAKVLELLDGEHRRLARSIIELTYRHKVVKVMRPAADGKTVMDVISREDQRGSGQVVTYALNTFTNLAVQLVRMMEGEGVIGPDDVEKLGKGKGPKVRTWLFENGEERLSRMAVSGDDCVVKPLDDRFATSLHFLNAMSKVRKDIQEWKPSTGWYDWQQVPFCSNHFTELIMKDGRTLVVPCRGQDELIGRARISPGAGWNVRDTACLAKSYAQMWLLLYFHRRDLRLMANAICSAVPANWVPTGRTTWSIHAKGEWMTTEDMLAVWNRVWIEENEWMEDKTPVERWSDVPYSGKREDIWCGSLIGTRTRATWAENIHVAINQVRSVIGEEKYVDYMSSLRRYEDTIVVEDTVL

With `O=C(Nc1ccc(F)cc1)n1ccnc1`, the inhibition is under 15% in test [1]; under 15% in [2]; 28% in the test with Escherichia coli [3]; under 15% in the test with Escherichia coli [4]; under 15% in test [5]; under 15% in the test on Escherichia coli [6]. Besides, the inhibition in the test on Escherichia coli [9], with Escherichia coli [10], in the test on Escherichia coli [11], in the test with Escherichia coli [12] and against Prothrombin (Bos taurus) was under 15% in each case. The Activity (with Escherichia coli [7]; in [8]) was under 0.1 L/mol/s throughout.
Regarding `CCCCNC(=O)C[S+](C)C`, the inhibition in test [1] was under 15%; in [2] it was under 15%; with Escherichia coli [3], under 15%; with Escherichia coli [4] it was under 15%; in [5], under 15%; with Escherichia coli [6] it was 29%. Besides, the inhibition in the test on Escherichia coli [9], in the test with Escherichia coli [10], with Escherichia coli [11], with Escherichia coli [12] and at Prothrombin (Bos taurus) was under 15% throughout. The compound further displayed an Activity in the test with Escherichia coli [13] of under 0.1 L/mol/s. The pEC50 in the test with HeLa is under 4.00.
For `O=C(Nc1ccccc1)n1ccnc1` [IMIDAZOLE-1-CARBOXYLIC ACID PHENYLAMIDE], the Activity (in the test with Escherichia coli [14]; with Escherichia coli [13]; in test [8]) was under 0.1 L/mol/s throughout. Moreover, the inhibition (in test [1]; in test [2]; in the test on Escherichia coli [3]; with Escherichia coli [4]; in test [5]; with Escherichia coli [6]) was under 15% each time. Also, the inhibition in the test with Escherichia coli [9], in the test on Escherichia coli [10], with Escherichia coli [11], in the test on Escherichia coli [12] and at Prothrombin (Bos taurus) was under 15% each time. In addition, the negative logarithm of the EC50 (pEC50) with HeLa was under 4.00. For the same compound, in the test on Escherichia coli [15], the outcome was inactive.
Regarding `O=C(Nc1ccc([N+](=O)[O-])cc1)C1CC(Br)=NO1` (stereo not given), the Activity (in the test on Escherichia coli [14]; in the test with Escherichia coli [13]; in the test with Escherichia coli [7]; in [8]) was under 0.1 L/mol/s in each case. Further, the inhibition is under 15% in [1]; under 15% in test [2]; under 15% with Escherichia coli [3]; under 15% with Escherichia coli [4]; under 15% in test [5]; 44% in the test on Escherichia coli [6]. Moreover, the inhibition in the test on Escherichia coli [9] is under 15%; in the test on Escherichia coli [10], 28%; in the test on Escherichia coli [11], under 15%; in the test with Escherichia coli [12] it was under 15%; against Prothrombin (Bos taurus), under 15%. Also, the pEC50 in the test with HeLa was 4.13. In test [16], the T1/2 is over 200 h.
In the case of `O=C(Nc1ccccc1)C1CC(Br)=NO1` (stereo not given), the Activity (in the test with Escherichia coli [14]; with Escherichia coli [13]; in test [8]) was under 0.1 L/mol/s throughout. The inhibition (in test [1]; in test [2]; with Escherichia coli [3]; in the test with Escherichia coli [4]; in test [5]; in the test with Escherichia coli [6]) was under 15% in each case. The inhibition in the test with Escherichia coli [9], with Escherichia coli [10], in the test with Escherichia coli [11], in the test on Escherichia coli [12] and at Prothrombin (Bos taurus) was under 15% throughout. Further, the pEC50 in the test with HeLa is under 4.00. Besides, the T1/2 in test [16] was over 200 h. For the same compound, the outcome with Escherichia coli [15] was inactive.
Regarding `N#CCC(=O)Nc1ccccc1`, the Activity (in the test on Escherichia coli [14]; in the test on Escherichia coli [13]; in test [8]) was under 0.1 L/mol/s throughout. Also, the inhibition in test [1] is under 15%; in test [2], under 15%; in the test with Escherichia coli [3], under 15%; in the test on Escherichia coli [4], under 15%; in test [5] it was under 15%; in the test on Escherichia coli [6], 23%. The inhibition in the test on Escherichia coli [9], with Escherichia coli [10], with Escherichia coli [11], in the test on Escherichia coli [12] and on Prothrombin (Bos taurus) was under 15% each time. In the test with HeLa, the pEC50 was under 4.00. The result in the test with Escherichia coli [15] was inactive.
With `C[S+](C)CC(=O)Nc1ccccc1`, the Activity in the test with Escherichia coli [14] and in the test on Escherichia coli [13] was under 0.1 L/mol/s throughout. Further, the inhibition in test [1] was under 15%; in [2], under 15%; in the test with Escherichia coli [3] it was under 15%; in the test on Escherichia coli [4], under 15%; in test [5] it was under 15%; in the test on Escherichia coli [6], 32%. In addition, the inhibition in the test with Escherichia coli [9], with Escherichia coli [10], with Escherichia coli [11], in the test with Escherichia coli [12] and against Prothrombin (Bos taurus) was under 15% in each case. The pEC50 with HeLa is under 4.00. In addition, in the test on Escherichia coli [15], the outcome was inactive.
Consider `C=CC(=O)Nc1ccccc1`, for which the Activity is under 0.1 L/mol/s with Escherichia coli [14], under 0.1 L/mol/s in the test on Escherichia coli [13], under 0.1 L/mol/s in test [8] and under 5% in [17]. The inhibition (in [1]; in test [2]; in the test on Escherichia coli [3]; with Escherichia coli [4]; in test [5]; in the test on Escherichia coli [6]) was under 15% in each case. In addition, the inhibition in the test on Escherichia coli [9], in the test with Escherichia coli [10], in the test on Escherichia coli [11], in the test on Escherichia coli [12] and against Prothrombin (Bos taurus) was under 15% throughout. The pEC50 with HeLa is under 4.00. For the same compound, in the test on Escherichia coli [15], the outcome was inactive.
As to `O=C(CCl)Nc1ccccc1`, the Activity (in the test on Escherichia coli [14]; with Escherichia coli [13]; in test [8]) was under 0.1 L/mol/s in each case. For the same compound, the inhibition (in [1]; in test [2]; in the test on Escherichia coli [3]; in the test with Escherichia coli [4]; in test [5]; in the test on Escherichia coli [6]) was under 15% each time. In addition, the inhibition in the test on Escherichia coli [9], with Escherichia coli [10], in the test with Escherichia coli [11], with Escherichia coli [12] and against Prothrombin (Bos taurus) was under 15% throughout. Besides, the pEC50 with HeLa was 4.68. In addition, the outcome in the test on Escherichia coli [15] was inactive.

Values taken from ChEMBL document CHEMBL3352149, “Promiscuity and selectivity in covalent enzyme inhibition: a systematic study of electrophilic fragments” (J Med Chem, 2014).
